Results from ChEMBL document CHEMBL1157479, “Antimalarial activity of novel pyrrolizidinyl derivatives of 4-aminoquinoline” (Bioorg Med Chem Lett, 2008).
Active and inactive are the calls of the source. No cut-off for these calls is given here.

Columns and labels:
[1] = test system: Mus musculus; experiment: Toxicity in CD1 mouse assessed as body weight variation at 50 mg/kg, ip after 13 days; format: organism-based; parameters: dose 50 mg/kg, route intraperitoneal; conditions: in vivo, 312 h
In short: (§1)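 Intraperitoneal dosing was given to groups of 4 mice alongside an untreated control group. Surviving mice were counted and signs noted. Mean body weight was recorded initially and after 5 and 13 days, expressed as % variation.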

[2] = test system: Liver microsomes; experiment: Metabolic stability in human liver microsomes assessed as clearance; format: ADME, Microsome
In short: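 Human liver microsomes were used at a final 0.5 mg/ml in potassium phosphate buffer pH 7.4, with compound in DMSO, pre-incubated 10 min at 37 °C. The reaction was started with NADP, G6P, G6P-DH, MgCl2 3 mM and UDPGA 1 mM. Samples were taken at 0 and 30 min, quenched in acetonitrile and analysed by LC–MS/MS. A no-cofactor control and a 7-ethoxycoumarin standard were included.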

[3] = test system: Plasmodium falciparum; experiment: Antimalarial activity against chloroquine-sensitive Plasmodium falciparum D10 by LDH assay; format: functional, organism-based
In short: (§2)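 Parasite growth inhibition in P. falciparum culture was read as parasite lactate dehydrogenase production. IC50 is the mean of 3–4 experiments, each run in triplicate.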

[4] = test system: Plasmodium falciparum; experiment: Antimalarial activity against chloroquine-resistant Plasmodium falciparum W2 by LDH assay; format: functional, organism-based; in short: as §2
[5] = test system: Plasmodium falciparum; experiment: Antimalarial activity against chloroquine-sensitive Plasmodium falciparum NF54 by [3H]hypoxanthine uptake; format: functional, organism-based
In short: (§3)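 Growth inhibition of P. falciparum was measured by [3H]-hypoxanthine incorporation. IC50 is the mean of two experiments.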

[6] = test system: Plasmodium falciparum; experiment: Antimalarial activity against chloroquine-resistant Plasmodium falciparum K1 by [3H]hypoxanthine uptake; format: functional, organism-based; in short: as §3
[7] = biological target: T1, Histidine-rich protein PFHRP-II (Plasmodium falciparum) (UniProt P05227); experiment: Inhibition of beta-hematin formation as ratio to heme molar equivalent in Plasmodium falciparum; format: functional
T1 sequence (whole entry): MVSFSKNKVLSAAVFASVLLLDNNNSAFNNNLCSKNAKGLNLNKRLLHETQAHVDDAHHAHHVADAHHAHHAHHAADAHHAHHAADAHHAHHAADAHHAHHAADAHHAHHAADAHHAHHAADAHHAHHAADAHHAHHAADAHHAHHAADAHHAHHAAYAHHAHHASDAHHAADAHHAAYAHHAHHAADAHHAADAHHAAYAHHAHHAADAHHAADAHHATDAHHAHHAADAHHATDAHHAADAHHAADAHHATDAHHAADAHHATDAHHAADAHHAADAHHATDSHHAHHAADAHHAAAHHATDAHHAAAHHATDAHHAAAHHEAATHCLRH

[8] = Cytotoxicity against mouse WEHI clone 13 cells by MTT assay; format: cell-based
[9] = Cytotoxicity against human HMEC1 cells by MTT assay; format: cell-based; conditions: HMEC-1
[10] = test system: K562; experiment: Cytotoxicity against human K562 cells by MTT assay; format: cell-based
[11] = test system: Plasmodium berghei; experiment: Antimalarial activity as reduced parasitaemia against Plasmodium berghei ANKA infected NMRI mice (Mus musculus) at 100 mg/kg peroral dose after 3 days; format: functional; parameters: scale not given: the % may be the effect or the level left; conditions: route oral
In short: (§4)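 GFP-transfected P. berghei ANKA-infected NMRI mice, in groups of three, got a single dose 1 day post-infection. Compounds were in 70/30 Tween 80/ethanol, diluted 10× with water. Read-outs were % parasitemia reduction on day 3 post-infection and survival time versus untreated controls (n = 5).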

[12] = test system: Plasmodium berghei; experiment: Antimalarial activity as survival time in Plasmodium berghei ANKA infected NMRI mice (Mus musculus) at 100 mg/kg peroral dose after 3 days; format: functional; conditions: route oral; in short: as §4
[13] = test system: Plasmodium berghei; experiment: Antimalarial activity as reduced parasitaemia against Plasmodium berghei ANKA infected NMRI mice (Mus musculus) at 30 mg/kg subcutaneous dose after 3 days; format: functional; parameters: scale not given: the % may be the effect or the level left; in short: as §4
[14] = test system: Plasmodium berghei; experiment: Antimalarial activity as survival time in Plasmodium berghei ANKA infected NMRI mice (Mus musculus) at 30 mg/kg subcutaneous dose after 3 days; format: functional; in short: as §4
[15] = test system: Plasmodium berghei; experiment: Antimalarial activity as reduced parasitaemia against Plasmodium berghei ANKA infected NMRI mice (Mus musculus) at 30 mg/kg/day peroral dose over 4 days; format: functional; parameters: scale not given: the % may be the effect or the level left; conditions: route oral
In short: (§5)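 NMRI mice, in groups of three, were infected with GFP-transfected P. berghei ANKA. Treatment started 1 day post-infection, once daily for 4 consecutive days. Compounds were formulated in 70/30 Tween 80/ethanol and diluted 10× with water. Read-outs were % parasitemia reduction on day 4 post-infection and survival versus untreated controls (n = 5). Cure meant no parasites by microscopy at day 30.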

[16] = test system: Plasmodium berghei; experiment: Antimalarial activity a survival time in Plasmodium berghei ANKA infected NMRI mice (Mus musculus) at 30 mg/kg/day peroral dose over 4 days; format: functional; conditions: route oral; in short: as §5
[17] = test system: Plasmodium berghei; experiment: Antimalarial activity as reduced parasitaemia against Plasmodium berghei ANKA infected NMRI mice (Mus musculus) at 10 mg/kg/day peroral dose over 4 days; format: functional; parameters: scale not given: the % may be the effect or the level left; conditions: route oral; in short: as §5
[18] = test system: Plasmodium berghei; experiment: Antimalarial activity as survival time against Plasmodium berghei ANKA infected NMRI mice (Mus musculus) at 10 mg/kg/day peroral dose over 4 days; format: functional; conditions: route oral; in short: as §5
[19] = test system: Plasmodium berghei; experiment: Antimalarial activity as reduced parasitaemia against Plasmodium berghei ANKA infected NMRI mice (Mus musculus) at 10 mg/kg/day subcutaneous dose over 4 days; format: functional; parameters: scale not given: the % may be the effect or the level left; in short: as §5
[20] = test system: Plasmodium berghei; experiment: Antimalarial activity as survival time against Plasmodium berghei ANKA infected NMRI mice (Mus musculus) at 10 mg/kg/day subcutaneous dose over 4 days; format: functional; in short: as §5
[21] = test system: Plasmodium berghei; experiment: Antimalarial activity as reduced parasitaemia against Plasmodium berghei ANKA infected NMRI mice (Mus musculus) at 3 mg/kg/day subcutaneous dose over 4 days; format: functional; parameters: scale not given: the % may be the effect or the level left; in short: as §5
[22] = test system: Plasmodium berghei; experiment: Antimalarial activity as survival time against Plasmodium berghei ANKA infected NMRI mice (Mus musculus) at 3 mg/kg/day subcutaneous dose over 4 days; format: functional; in short: as §5
[23] = test system: Mus musculus; experiment: Toxicity in CD1 mouse assessed as survival at 100 mg/kg, ip; format: organism-based; parameters: dose 100 mg/kg, route intraperitoneal; conditions: in vivo; in short: as §1
[24] = test system: Mus musculus; experiment: Toxicity in CD1 mouse assessed as survival at 50 mg/kg, ip; format: organism-based; parameters: dose 50 mg/kg, route intraperitoneal; conditions: in vivo; in short: as §1
[25] = test system: Mus musculus; experiment: Toxicity in CD1 mouse assessed as body weight variation at 150 mg/kg, ip after 5 days; format: organism-based; parameters: dose 150 mg/kg, route intraperitoneal; conditions: in vivo, 120 h; in short: as §1
[26] = test system: Mus musculus; experiment: Toxicity in CD1 mouse assessed as body weight variation at 100 mg/kg, ip after 5 days; format: organism-based; parameters: dose 100 mg/kg, route intraperitoneal; conditions: in vivo, 120 h; in short: as §1
[27] = test system: Mus musculus; experiment: Toxicity in CD1 mouse assessed as body weight variation at 50 mg/kg, ip after 5 days; format: organism-based; parameters: dose 50 mg/kg, route intraperitoneal; conditions: in vivo, 120 h; in short: as §1
[28] = test system: Mus musculus; experiment: Toxicity in CD1 mouse assessed as body weight variation at 150 mg/kg, ip after 13 days; format: organism-based; parameters: dose 150 mg/kg, route intraperitoneal; conditions: in vivo, 312 h; in short: as §1
[29] = test system: Mus musculus; experiment: Toxicity in CD1 mouse assessed as body weight variation at 100 mg/kg, ip after 13 days; format: organism-based; parameters: dose 100 mg/kg, route intraperitoneal; conditions: in vivo, 312 h; in short: as §1
[30] = test system: Plasmodium berghei; experiment: Antimalarial curative activity at day 30 against Plasmodium berghei ANKA infected NMRI mice (Mus musculus) at 30 mg/kg/day peroral dose over 4 days; format: functional, organism-based; in short: as §5

| SMILES | CL [2] [mL/min/g] | IC50 [3] [nM] | IC50 [4] [nM] | IC50 [5] [nM] | Activity [7] | IC50 [8] [nM] | IC50 [9] [nM] | IC50 [10] [nM] | Activity [11] [%] | Activity [12] [days] | Activity [13] [%] | Activity [14] [days] | Activity [15] [%] | Activity [16] [days] | Activity [17] [%] | Activity [18] [days] | Activity [19] [%] | Activity [20] [days] | Activity [21] [%] | Activity [22] [days] | other results |
| --- | --- | --- | --- | --- | --- | --- | --- | --- | --- | --- | --- | --- | --- | --- | --- | --- | --- | --- | --- | --- | --- |
| Clc1ccc2c(NCC34CCCN3CCC4)ccnc2c1 | 1.5 | 30.6 | 28.9 | 10.9 | 1.06 | 24700 | > 60000 | 18100 | 99.5 | 13.7 | 99.7 | 10.3 | >99.9 | 25 | >99.9 | 25.7 | >99.9 | 29.3 | 96 | 7.3 | Activity [1]: 20.8%; IC50 [6]: 10.6 nM; Activity [23]: Non-toxic; Activity [24]: Non-toxic; Activity [25]: 12.9%; Activity [26]: 10.1%; Activity [27]: 8.3%; Activity [28]: 22.9%; Activity [29]: 22.2% |
| Clc1ccc2c(NCCC34CCCN3CCC4)ccnc2c1 |  | 5.5 | 54.7 | 6.33 | 1.66 | 61400 | > 60000 | 17600 | 98 | 12.3 | 99.1 | 8.7 | >99.9 | 30 | >99.9 | 14.7 | >99.9 | 15.3 | 94 | 9.3 | IC50 [6]: 19.6 nM; Activity [30]: Active |
| CCN(CC)CCCC(C)Nc1ccnc2cc(Cl)ccc12.O=P(O)(O)O.O=P(O)(O)O (stereo not drawn) [CHLOROQUINE PHOSPHATE] |  |  |  |  | 1.69 | > 40000 | > 40000 | 31800 | 99.2 | 14.7 | 99.2 | 9.7 | >99.9 | 30 | 99.9 | 22.3 | >99.9 | 15.7 | 99.8 | 9.3 | Activity [30]: Active |
| CCOc1ccc2ccc(=O)oc2c1 [ETHOXYCOUMARIN] | 7 |  |  |  |  |  |  |  |  |  |  |  |  |  |  |  |  |  |  |  |  |
